UBC9 SUMO inh = inhibitors of in vitro SUMOylation cascade, primary screen, biochemical, HTRF, uHTS; SUMO-conjugating enzyme UBC9 (Homo sapiens), P63279; HTRF SUMOylation assay, SAE1/SAE2 + UBC9; inhibition, % at 35 µM; 290,000 tested, 0.36% active; AID 2006, 2009; in the data active means inhibition above about 50%, passing the limit was not always enough
Target sequence (P63279 whole entry, looked up): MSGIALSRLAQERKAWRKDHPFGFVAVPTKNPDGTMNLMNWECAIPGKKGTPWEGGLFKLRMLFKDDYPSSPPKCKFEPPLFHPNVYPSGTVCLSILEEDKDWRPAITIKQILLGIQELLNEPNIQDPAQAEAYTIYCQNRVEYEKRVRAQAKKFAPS
DNA FID counter-1 = compounds displacing fluorescent DNA intercalator, primary screen, artefact control for HCV NS3 helicase inhibitor project, biochemical, FID fluorescence | AID 1845, 2009 | inhibition, % at 7.9 µM | DNA fluorescent intercalator displacement | 290,000 tested, 0.17% active;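 further: 0% = vehicle and 100% = reference compound; higher means more ethidium bromide displaced from hairpin DNA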
VIM-2 inh = VIM-2 metallo-beta-lactamase inhibitors, primary screen, biochemical, epi-absorbance readout, Pseudomonas aeruginosa enzyme; purified VIM-2, nitrocefin hydrolysis, epi-absorbance fluorescence; inhibition, % at 5.6 µM; 290,000 tested, 0.89% active; AID 1527, 2009;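 active means inhibition above the mean of all tested compounds plus 3 SD, cutoff set per screening run, cut at about 7.5% in these data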;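 further: red hydrolysis product quenches plate fluorescence so inhibitors raise well fluorescence; 0% = enzyme with DMSO and 100% = DMSO without enzyme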
NS3 helicase inh = inhibitors of HCV NS3 helicase, primary screen, biochemical, Cy5 molecular beacon fluorescence; Hepatitis C virus NS3 helicase; NS3 helicase DNA unwinding; inhibition, % at 10.9 µM; 290,000 tested, 0.56% active;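 active means inhibition above the mean of all tested compounds plus 3 SD, set per campaign, cut at about 35% in these data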;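 further: 0% = DMSO wells and 100% = thioflavine S control wells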
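Measured by: Cy5 fluorescence, 0 and 60 min reads / Assay system: NS3 helicase fragment of HCV / Control set: low DMSO, high thioflavine S at 110 µM / Times: 1 h reaction at 25 °C, ATP-initiated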
IMP-1 inh = IMP-1 metallo-beta-lactamase inhibitors, primary screen, biochemical, epi-absorbance readout, Pseudomonas aeruginosa enzyme | purified IMP-1, nitrocefin hydrolysis, epi-absorbance fluorescence | inhibition, % at 5.6 µM | 290,000 tested, 0.45% active | AID 1556, 2009;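 active means inhibition above the mean plus 3 SD of all compounds in the same screening run, cut at about 4.5% in these data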;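 further: 0% = IMP-1 with DMSO and 100% = DMSO wells lacking enzyme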
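System – purified recombinant IMP-1 beta-lactamase · Input – IMP-1 dispensed at 0.2 nM · Timing – 15 min preincubation plus 25 min reaction at 25 °C · Signal – Epi-absorbance fluorescence, 480 nm excitation, 530 nm emission · Measure – percent IMP-1 inhibition derived from blank-referenced optical density · Controls – Enzyme-plus-DMSO low control, enzyme-free DMSO high control · Replication – singlicate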
NS3 helicase cf = HCV NS3 helicase inhibitors, retest, confirmation, biochemical, Cy5 molecular beacon fluorescence, triplicate. shares compounds with NS3 helicase inh. NS3 helicase DNA unwinding. inhibition, % at 10.9 µM. 1,600 tested, 31% active;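 active means inhibition above the mean of all tested compounds plus 3 SD, cutoff set per campaign, cut at about 36% in these data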
DNA FID counter-2 = compounds displacing fluorescent DNA intercalator, artefact control for HCV NS3 helicase inhibitor project, biochemical, FID fluorescence, triplicate | inhibition, % at 7.9 µM | shares compounds with NS3 helicase inh | AID 1945, 2009 | DNA fluorescent intercalator displacement | 1,600 tested, 4% active;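 further: 0% = vehicle and 100% = reference compound; higher means more displacement of ethidium bromide from the DNA hairpin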
FID counter DR = compounds displacing fluorescent intercalator from DNA, dose response, counter-screen for HCV NS3 helicase inhibitor project, biochemical, fluorescence | shares compounds with NS3 helicase inh | AID 2172, 2009 | IC50, µM | fluorescent intercalator displacement from DNA | 120 tested, under 10 active; call rule not given here
Starred values were filed as active, the others as inactive; i = inactive; . = no result shown. This is a sample that favours compounds with a hit; in the whole collection about 2.1% have one here. Unless noted, no stated cut-off is given here; in the data, active means inhibition above about 37%; inactive means the rest.

SMILES | UBC9 SUMO inh | DNA FID counter-1 | VIM-2 inh | NS3 helicase inh | IMP-1 inh | NS3 helicase cf | DNA FID counter-2 | others
O=[N+]([O-])c1cc(Cc2ccccc2)cc(C=Nc2ccc(N3CCOCC3)cc2)c1O | -5.9 | 3.0 | -3.8 | 50.5* | 8.8* | 55.1* | 23.0 | FID counter DR=>79.4
COc1ccc(C(=O)OCC(=O)c2ccc(C3CCCCC3)cc2)cc1 | -1.3 | -1.3 | -0.5 | -0.7 | -0.5 | . | .
Cc1ccc(C(=O)N[C@@H](Cc2ccccc2)C(=O)N2CCC3(CC2)NCCc2[nH]cnc23)cc1C | . | 22.0 | -2.6 | -27.8 | -2.4 | . | .
Nc1c(C(=O)Nc2ccccc2)sc2nc(-c3cccnc3)ccc12 | 29.9 | -10.0 | -1.3 | 14.5 | -4.0 | . | .
Cc1c(Cl)c(C(F)F)nn1CC(=O)NC1C(=O)N2C(C(=O)O)=C(CSc3nnnn3C)CSC12 (stereo not given) | 12.4 | -25.9 | 0.2 | 37.9* | -2.6 | 31.8 | -1.8
COc1ccc(-c2c(C#N)c(SCC(=O)c3cc4ccccc4oc3=O)nc(C)c2C(=O)Nc2ccccc2)cc1 | 43.4 | -9.4 | -4.9 | 52.4* | -4.4 | 11.3 | -4.8
CC(C)CC(=O)NC(=S)Nc1cccc(NC(=O)c2ccccc2Cl)c1 | -3.2 | -16.8 | -0.7 | -4.5 | -0.2 | . | .
Cc1ccc(C(=O)/C=C/c2ccc(-c3ccccc3[N+](=O)[O-])o2)cc1 | 21.1 | -18.5 | -1.1 | 36.9* | 0.1 | 38.8* | 17.0
CCOC(=O)c1c(NC(=O)C2C3CCC(O3)C2C(=O)O)sc(C)c1-c1ccc(F)cc1 (stereo not given) | 16.7 | -45.0 | 3.0 | 54.6* | 1.1 | 60.6* | -12.3
CCCN(CCC)C(=O)CSc1nc2n[nH]c(C)c2c(=N)n1-c1ccc(OCC)cc1 | 1.5 | -9.9 | -3.8 | -8.0 | -3.3 | . | .
COc1cc(SC)ccc1C(=O)N1CCN(Cc2ccc3c(c2)OCO3)CC1 | -12.4 | -25.0 | -0.8 | -6.6 | -1.8 | . | .
O=C(Cc1ccccc1)Nc1ccccc1C(=O)Nc1ccccc1 | 5.5 | -18.6 | -0.9 | -4.5 | -4.7 | . | .
COc1ccc(C(=O)CC(=O)C(=O)Nc2ccc([N+](=O)[O-])cc2C)cc1 | 19.1 | -14.4 | -6.8 | 36.6* | -2.6 | -7.8 | -7.3
CCOc1ccccc1NC(=O)C(=O)CC(=O)c1ccc(OC)cc1 | -1.8 | -13.8 | 1.2 | 37.1* | -1.8 | -33.2 | -0.9
Nn1c(Cc2cccc3ccccc23)nnc1SCc1c(Cl)cccc1Cl | -0.9 | -21.1 | -1.2 | 60.5* | -2.2 | -9.3 | -27.0
COc1ccc(C2=Nn3c(nnc3-c3cccnc3)SC2)cc1 | 0.8 | -21.3 | 3.5 | -4.6 | -2.3 | . | .
Cc1nc(SCC(=O)c2cc3ccccc3oc2=O)c(C#N)c(-c2ccccc2)c1C(=O)Nc1ccccc1 | 27.9 | -4.0 | -4.0 | 28.1 | -3.6 | . | .
CN=c1scc(-c2ccc([N+](=O)[O-])cc2)n1/N=C/c1ccco1 | 23.4 | -0.3 | 0.2 | 11.2 | -1.9 | . | .
Cc1cc(F)ccc1S(=O)(=O)N1CCCOC1CNC(=O)C(=O)NC1CCCC1 (stereo not given) | 7.1 | -30.0 | -0.3 | 6.5 | -0.9 | . | .
CCn1c(N2CCN(C(=O)c3ccco3)CC2)nc2ccccc21 | 0.1 | -14.8 | -0.6 | -5.1 | -1.1 | . | .
CC(C)CN=Cc1c(O)c([N+](=O)[O-])cc2oc3c(c12)CCCC3 | 20.2 | 18.7 | -3.3 | 45.8* | 10.5* | 12.1 | 62.6*

Bioassay records: PubChem BioAssay, several laboratories
